# ABCB1 block – ABCB1 efflux pump inhibitors, primary screen, cell-based, multiplex, flow cytometry, ABCG2 counter-screen; actives 0.067% (n = 190,000); ATP-dependent translocase ABCB1 (Homo sapiens), P08183; inhibition, % at 6.6 µM; CCRF-Adr cells, JC-1 efflux; in the data active = inhibition above about 40%;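 note: 0% = vehicle and 100% = reference inhibitor; higher value means more JC-1 retained so stronger ABCB1 efflux block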
# GSH bead fluor – compound fluorescence on glutathione beads, profiling panel, artefact control, biophysical, 488/530 nm, flow cytometry; GSH beads flow cytometry, compound fluorescence 488/530 nm; stronger effect = higher value; fluorescence (KMESF) at 10 µM; actives 0.25% (n = 190,000); AID 1776, 2009; in the data active = fluorescence above about 89;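 note: glutathione beads carrying GST-tagged Bcl family fusion proteins plus one bare bead set; values are compound well signal with DMSO vehicle wells as background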
# Avidin fluor – green autofluorescence of compounds with avidin beads – biophysical, 488/530 nm, flow cytometry, artefact control, profiling panel. actives 0.38% (n = 220,000). fluorescence (KMESF) at 10 µM. compound fluorescence 488/530 nm; stronger effect = higher value; in the data active = fluorescence above about 47
# ABCG2 block – ABCG2 efflux pump inhibitors, primary screen, multiplex with ABCB1, IgMXP3 cells, flow cytometry | AID 1325, 2008 | inhibition, % at 6.6 µM | JC-1 efflux | actives 0.1% (n = 190,000) | Broad substrate specificity ATP-binding cassette transporter ABCG2 (Homo sapiens), Q9UNQ0;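 active = inhibition above 80%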;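 note: 0% = DMSO and 100% = nicardipine control wells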
#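 Test system: IgMXP3 (ABCG2) plus far-red-tagged CCRF-Adr (ABCB1) cells. Reagent: JC-1 dye as substrate. Timing: 10 min exposure at 25 °C with rotation, no wash. Measured by: flow cytometric JC-1 green MFI at 530 nm. Read-out: percent efflux inhibition, scaled nicardipine 100% to DMSO 0%. Control set: nicardipine and DMSO wells.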
# PKD1 inh – inhibitors of human PKD1 kinase, biochemical, fluorescence polarization | inhibition, % (no concentration beside the values) | actives 0.056% (n = 200,000) | Serine/threonine-protein kinase D1 (Homo sapiens), Q15139 | PKD1 kinase fluorescence polarization assay
# Target sequence (Q15139 whole entry, looked up): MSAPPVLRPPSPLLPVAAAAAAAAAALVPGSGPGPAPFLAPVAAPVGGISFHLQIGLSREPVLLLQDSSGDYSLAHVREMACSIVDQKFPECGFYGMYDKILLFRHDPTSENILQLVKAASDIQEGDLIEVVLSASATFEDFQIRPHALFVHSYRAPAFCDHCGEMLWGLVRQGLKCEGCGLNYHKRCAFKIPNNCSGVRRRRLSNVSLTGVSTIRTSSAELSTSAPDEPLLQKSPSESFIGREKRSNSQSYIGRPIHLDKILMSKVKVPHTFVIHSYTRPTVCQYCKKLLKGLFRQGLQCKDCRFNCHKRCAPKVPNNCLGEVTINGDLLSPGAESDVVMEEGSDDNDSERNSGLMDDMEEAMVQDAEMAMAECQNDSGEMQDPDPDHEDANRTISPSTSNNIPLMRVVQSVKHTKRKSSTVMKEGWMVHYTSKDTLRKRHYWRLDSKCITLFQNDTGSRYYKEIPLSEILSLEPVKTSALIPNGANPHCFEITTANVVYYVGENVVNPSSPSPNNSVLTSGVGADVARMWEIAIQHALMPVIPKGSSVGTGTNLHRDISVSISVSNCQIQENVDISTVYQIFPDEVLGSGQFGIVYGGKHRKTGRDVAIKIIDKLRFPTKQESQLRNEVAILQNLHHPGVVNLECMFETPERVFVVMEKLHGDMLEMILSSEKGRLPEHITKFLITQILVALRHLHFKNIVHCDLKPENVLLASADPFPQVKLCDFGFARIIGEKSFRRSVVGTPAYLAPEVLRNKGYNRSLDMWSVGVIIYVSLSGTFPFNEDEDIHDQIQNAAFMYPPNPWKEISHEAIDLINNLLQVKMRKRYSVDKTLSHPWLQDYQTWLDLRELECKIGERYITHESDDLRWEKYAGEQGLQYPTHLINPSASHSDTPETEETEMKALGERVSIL
# L major viab – Leishmania major promastigote growth inhibition, primary screen. Leishmania major promastigotes, resazurin fluorescence viability. inhibition, % at 10 µM. actives 9% (n = 200,000). AID 1063, 2008;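 note: promastigotes grown with compound for 44 hours at 28 °C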
# Starred values were filed as active, the others as inactive; . = no result given. This is one part of a sample in which hits are shown more often than they occur. Cut-off read from the data, not from the text of the source, unless noted: active = inhibition above about 50%; inactive = the rest.
SMILES,ABCB1 block,GSH bead fluor,Avidin fluor,ABCG2 block,PKD1 inh,L major viab
Cc1ccc(N(CC(=O)NC(C)(C)C)C(=O)CNC(=O)c2cccs2)cc1C,0,11,11,1,-5,0
COc1cccc(C(=O)NCC2CCN(c3ccc(S(=O)(=O)N4CCOCC4)cc3)CC2)c1,0,31,4,0,1,64*
O=S(=O)(c1ccc(N2CCC(c3ccc(Cl)cc3)=N2)cc1)N(CCO)CCO,0,49,13,11,5,-5
CC(=O)N(Cc1ccc(F)cc1)C1=C(NCCc2ccccc2)C(=O)c2ccccc2C1=O,2,51,8,3,-7,100*
COC(=O)C1=C(N)Oc2cc(C)n(Cc3cccnc3)c(=O)c2C1c1cccc(OC)c1OC (centres undefined),0,28,148*,1,-10,-5
O=C(c1ccc(Cn2cc(Cl)c([N+](=O)[O-])n2)cc1)N1CCN(Cc2ccccc2)CC1,.,.,7,.,.,.
CN1/C(=C\C=Nc2ccc3ccccc3c2)C(C)(C)c2ccccc21,1,12,38,2,-12,88*
CN1CCN(C(=O)c2ccc(-n3cccc3)cc2)CC1,0,15,17,1,2,0
COc1ccc(N2C3=C(CC4=C2CC(C)(C)CC4=O)C(=O)CC(C)(C)C3)cc1,1,11,13,6,-9,100*
CCN1CCCn2c1nc1c2c(=O)n(C)c(=O)n1C,4,11,8,15,-1,59*
COc1ccc(-c2oc(NC(=O)CCl)c(C#N)c2-c2ccc(OC)cc2)cc1,0,44,3,0,-3,100*
Cn1c(SCC(=O)N(C2CCCCC2)C2CCCCC2)nnc1-c1cccs1,5,37,14,33,-4,18
Cc1ccc(-c2cc(-c3ccccc3)nc(Cl)n2)cc1,0,27,4,1,-5,-3
N#Cc1cc2ccc(N3CCOCC3)cc2cc1C#N,0,33,9,18,2,99*
Cc1ccc(-n2nc(C)c(NC(=O)CCl)c2C)cc1C,0,15,3,0,-5,56*
CC1=NN(C(=O)c2ccc(Cn3cc([N+](=O)[O-])cn3)cc2)C(O)(C(F)(F)F)C1 (centres undefined),0,7,1,6,-7,-3
CCn1c(=O)cc(SCC(=O)N2CCN(c3ccccn3)CC2)c2ccccc21,2,33,10,7,8,5
CCCSC1=C(C#N)C(c2cccs2)C(C(=O)Nc2ccccc2)=C(C)N1 (centres undefined),2,18,3,7,3,89*
CC(C)(C)C(=O)Nc1ccccc1C(=O)Nc1ccccn1,0,19,23,1,4,1
Cc1cccc(C(=O)NC(C(=O)Nc2nc(-c3ccccn3)cs2)C(C)C)c1 (centres undefined),1,16,8,2,-1,98*
Cc1ccc(CCNC(=O)C2CCC(=O)N2C(C)C)cc1 (centres undefined),0,42,6,0,-15,-5
CC(Oc1ccccc1)C(=O)NC1CCN(Cc2ccccc2)CC1 (centres undefined),0,62,10,2,-7,91*
Cc1ccc(C)[n+](CC(=O)c2ccc(-c3ccccc3)cc2)c1,0,10,22,0,9,70*
c1cncc(N=c2scc(-c3cccc4ccccc34)n2CCCn2ccnc2)c1,0,9,7,1,-2,80*
Cc1ccc(NC(=O)ON=C2CCCC2)cc1,1,10,11,69,-9,84*
SMILES,ABCB1 block,GSH bead fluor,Avidin fluor,ABCG2 block,PKD1 inh,L major viab
CCOC(=O)c1ccc(NC(=S)Nc2ccc(C)cc2)cc1,-1,16,10,-2,-2,-7
COc1ccc(N(CC(=O)Nc2ccccc2C(=O)NCCc2ccccc2)S(C)(=O)=O)cc1OC,1,26,13,2,-3,90*
O=[N+]([O-])c1ccc(OCC(O)CNC2CCCC2)cc1 (centres undefined),.,.,9,.,.,.
O=[N+]([O-])c1cccc(-c2nc(-c3cccs3)c(-c3cccs3)[nH]2)c1,0,30,11,16,3,16
CC1CCC2(CC1)NC(=O)N(Cc1cccc(C(F)(F)F)c1)C2=O (centres undefined),1,16,26,1,3,100*
O=C(CCCN1C(=O)/C(=C/c2ccccc2)SC1=S)Nc1cccc(O)c1,-1,73,8,6,-2,65*
CCN(CC)S(=O)(=O)c1ccc(N/N=C/c2ccc(O)cc2O)nc1,-4,7,11,-1,-1,98*
O=C(/C=C/c1ccco1)Oc1cc(Br)cc(/C=N/NC(=O)c2ccccc2O)c1,0,7,2,-1,-4,99*
CC(=O)c1c(C)[nH]c(C(=O)CSc2nc3ccc(C)cc3[nH]2)c1C,1,16,13,7,2,92*
Cc1c(C(=O)N/N=C/c2cccs2)nc2ccccn12,1,16,5,31,7,-2
CCOC(=O)N1CCC(NC2CCCCCCC2)CC1,0,5,4,0,-6,94*
COc1ccc(NS(=O)(=O)c2ccc3c(c2)CCO3)cc1,.,.,61*,.,.,.
CCOC(=O)CSc1n[nH]c(NC(C)=O)n1,1,16,19,1,-2,-4
CN(Cc1nc(-c2ccccc2)no1)C1CCOCC1,.,.,5,.,.,.
CCCC/C(=N\NC(=O)c1ccc(Br)o1)c1ccccc1,0,11,5,2,2,89*
CCCCC(c1nnnn1C1CCCC1)N1CCN(C(=O)c2ccco2)CC1 (centres undefined),0,22,10,-4,-7,58*
COc1ccc(CC(=O)Nc2nc(-c3cccc([N+](=O)[O-])c3)cs2)cc1,0,7,15,11,-6,62*
CC1CCN(S(=O)(=O)c2ccc(NC(=O)CN3CCN(c4ccccc4)CC3)cc2)CC1,1,8,9,2,-3,-6
COc1ccc(NC(=S)N2CCNC(=O)C2CC(=O)Nc2cccc(Cl)c2C)cc1 (centres undefined),1,9,8,36,2,52*
COC(=O)c1cc(OC)c(OC)cc1NC(=O)c1cc(C(C)(C)C)oc1C,.,.,3,.,.,.
CC(C)Cn1c(N)c(C(=O)COC(=O)CCc2nc3ccccc3s2)c(=O)n(C)c1=O,1,11,11,6,-8,2
O=C(N/N=C/c1cccc([N+](=O)[O-])c1)C1CC(=O)N(c2ccc(Cl)cc2)C1 (centres undefined),0,68,7,0,-7,95*
O=C(Nc1cccc2ccccc12)N1CC=C(c2ccccc2)CC1,0,19,9,0,2,-6

# Screening data: PubChem BioAssay, several laboratories
